Data reported in ChEMBL document CHEMBL1131429, “Nitrogen-carbon-linked (azolylphenyl)oxazolidinones with potent antibacterial activity against the fastidious gram-negative organisms Haemophilus influenzae and Moraxella catarrhalis” (J Med Chem, 1998).
≈ marks a conversion by molar mass, not a printed value.

Legend:
[1] = tested on: Streptococcus pneumoniae; assay: The compound was evaluated for its effective dose against Streptococcus pneumoniea UC 15087; assay type: functional
[2] = terminal disposition half-life was evaluated in male Dawley rats at a dose of 42.9 mg/kg when taken peroral; assay type: ADME, organism-based; parameters: dose 42.9 mg/kg, route oral; conditions: Sprague-Dawley, rat, in vivo, po
In short: (§1)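 Single intravenous or oral doses were given to male Sprague-Dawley rats (n = 3), with plasma sampled to give Cmax and tmax. Vss was calculated as dose·AUMC/AUC², clearance as dose/AUC, and F as (AUC/dose)po/(AUC/dose)iv × 100, assuming linear PK. t1/2β is the harmonic mean terminal half-life. The oral entries show the iv half-life because the po half-life was not calculable.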

[3] = tested on: Rattus norvegicus; assay: Dawley rats at a dose of 42.9 mg/kg when taken peroral; assay type: functional; conditions: route oral; in short: as §1
[4] = tested on: Staphylococcus epidermidis; assay: The compound was evaluated for its anti-bacterial activity against methicillin resistant Staphylococcus epidermidis; assay type: functional
In short: (§2)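 MIC determined in vitro by standard agar dilution against bacterial isolates.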

[5] = tested on: Rattus norvegicus; assay: tmax was evaluated in male Dawley rats at a dose of 42.9 mg/kg when taken perorally; assay type: functional, organism-based; parameters: dose 42.9 mg/kg; in short: as §1
[6] = tested on: Staphylococcus aureus; assay: The compound was evaluated for its anti-bacterial activity against methicillin susceptible Staphylococcus aureus; assay type: functional; in short: as §2
[7] = tested on: Staphylococcus aureus; assay: The compound was evaluated for its effective dose against Staphylococcus aureus UC 9213; assay type: functional
[8] = steady-state volume of distribution was evaluated in male Dawley rats; assay type: ADME, organism-based; conditions: Sprague-Dawley, rat, in vivo, read-out: Vss; in short: as §1
[9] = Cmax was evaluated in male Dawley rats at a dose of 42.9 mg/kg when taken perorally; assay type: ADME, organism-based; parameters: dose 42.9 mg/kg, route oral; conditions: Sprague-Dawley, rat, in vivo, po; in short: as §1
[10] = tested on: Staphylococcus aureus; assay: The compound was evaluated for its anti-bacterial activity against methicillin resistant Staphylococcus aureus; assay type: functional; in short: as §2
[11] = tested on: Rattus norvegicus; assay: Dawley rats 9.9 mg/kg when taken intravenously; assay type: functional; conditions: route intravenous; in short: as §1
[12] = terminal disposition half-life was evaluated in male Dawley rats at 9.9 mg/kg when taken intravenously; assay type: ADME, organism-based; parameters: dose 9.9 mg/kg, route intravenous; conditions: Sprague-Dawley, rat, in vivo, iv; in short: as §1
[13] = tested on: Haemophilus influenzae; assay: The compound was evaluated for its anti-bacterial activity against Haemophilus influenzae UC 30063; assay type: functional
In short: (§3)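 MICs were determined by standard agar dilution against a panel of Gram-positive and Gram-negative isolates.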

[14] = tested on: Moraxella catarrhalis; assay: The compound was evaluated for its anti-bacterial activity against Moraxella catarrhalis UC 30610; assay type: functional; in short: as §3
[15] = Absolute oral bioavailability was evaluated n male Dawley rats at a dose of 42.9 mg/kg when taken peroral; assay type: ADME, organism-based; conditions: Sprague-Dawley, rat, in vivo; in short: as §1
[16] = tested on: Streptococcus pneumoniae; assay: The compound was evaluated for its control effective dose against Streptococcus pneumoniea UC 15087; assay type: functional
[17] = tested on: Staphylococcus aureus; assay: The compound was evaluated for its control effective dose against Staphylococcus aureus UC 9213; assay type: functional
[18] = tested on: Streptococcus pneumoniae; assay: The compound was evaluated for its anti-bacterial activity against Streptococcus pneumoniae UC 9912; assay type: functional; in short: as §3
[19] = Cmax was evaluated in male Dawley rats at a dose of 9.9 mg/kg when taken intravenously; assay type: ADME, organism-based; parameters: dose 9.9 mg/kg, route intravenous; conditions: Sprague-Dawley, rat, in vivo, iv; in short: as §1
[20] = tested on: Enterococcus faecalis; assay: The compound was evaluated for its anti-bacterial activity against Enterococcus faecalis UC 9217; assay type: functional; in short: as §3
[21] = tested on: Rattus norvegicus; assay: tmax was evaluated in male Dawley rats at a dose of 25 mg/kg when taken perorally; assay type: functional, organism-based; parameters: dose 25 mg/kg
[22] = Cmax was evaluated in male Dawley rats at a dose of 25 mg/kg when taken perorally; assay type: ADME, organism-based; parameters: dose 25 mg/kg, route oral; conditions: Sprague-Dawley, rat, in vivo, po
[23] = Steady-state volume distribution was evaluated in male Dawley rats at a dose of 10 mg/kg when taken intravenously; assay type: ADME, organism-based; parameters: dose 10 mg/kg, route intravenous; conditions: Sprague-Dawley, rat, in vivo, iv, read-out: Vss
[24] = tested on: Rattus norvegicus; assay: Dawley rats at a dose of 10 mg/kg when taken intravenously; assay type: functional; conditions: route intravenous
[25] = Absolute oral bioavailability was evaluated n male Dawley rats at a dose of 46.8 mg/kg when taken peroral; assay type: ADME, organism-based; conditions: Sprague-Dawley, rat, in vivo; in short: as §1
[26] = Steady-state volume of distribution was evaluated in male Dawley rats at a dose of 9.0 mg/kg when taken intravenously; assay type: ADME, organism-based; parameters: dose 9 mg/kg, route intravenous; conditions: Sprague-Dawley, rat, in vivo, iv, read-out: Vss; in short: as §1
[27] = terminal disposition half-life was evaluated in male Dawley rats at a dose of 46.8 mg/kg when taken peroral; assay type: ADME, organism-based; parameters: dose 46.8 mg/kg, route oral; conditions: Sprague-Dawley, rat, in vivo, po; in short: as §1
[28] = tested on: Rattus norvegicus; assay: Dawley rats at a dose of 46.8 mg/kg when taken peroral; assay type: functional; conditions: route oral; in short: as §1
[29] = tested on: Rattus norvegicus; assay: Dawley rats at a dose of 9.0 mg/kg when taken intravenously; assay type: functional; conditions: route intravenous; in short: as §1
[30] = Cmax was evaluated in male Dawley rats at a dose of 46.8 mg/kg when taken perorally; assay type: ADME, organism-based; parameters: dose 46.8 mg/kg, route oral; conditions: Sprague-Dawley, rat, in vivo, po; in short: as §1
[31] = Cmax was evaluated in male Dawley rats at a dose of 9.0 mg/kg when taken intravenously; assay type: ADME, organism-based; parameters: dose 9 mg/kg, route intravenous; conditions: Sprague-Dawley, rat, in vivo, iv; in short: as §1
[32] = terminal disposition half-life was evaluated in male Dawley rats at a dose of 9.0 mg/kg when taken intravenously; assay type: ADME, organism-based; parameters: dose 9 mg/kg, route intravenous; conditions: Sprague-Dawley, rat, in vivo, iv; in short: as §1
[33] = tmax was evaluated in male Dawley rats at a dose of 46.8 mg/kg when taken perorally; assay type: ADME, organism-based; parameters: dose 46.8 mg/kg, route oral; conditions: Sprague-Dawley, rat, in vivo, po; in short: as §1

Row | SMILES | MIC [4] | MIC [6] | ED50 [7] | MIC [10] | MIC [13] | MIC [14] | ED50 [17] | MIC [18] | MIC [20] | other results
1 | CC(=O)NC[C@H]1CN(c2ccc(-n3ccc(C#N)c3)c(F)c2)C(=O)O1 | < 0.125 µg/mL | 0.5 µg/mL (≈ 1.46 µM) | 1.9 mg/kg/day | 0.25 µg/mL (≈ 0.73 µM) | 4 µg/mL (≈ 11.7 µM) | 1 µg/mL (≈ 2.92 µM) | 4 mg/kg/day | < 0.125 µg/mL | 0.25 µg/mL (≈ 0.73 µM) | ED50 [1]: 0.6 mg/kg/day; half-life [2]: 5.14 h; CL/F [3]: 1.43 mL/min/kg; Tmax [5]: 10 h; Vd [8]: 0.52 L/kg; Cmax [9]: 31 µM; CL/F [11]: 1.18 mL/min/kg; half-life [12]: 5.15 h; bioavailability [15]: 92%; ED50 [16]: 1.4 mg/kg/day; Cmax [19]: 26.1 µM
2 | CC(=O)NC[C@H]1CN(c2ccc(N3CCOCC3)c(F)c2)C(=O)O1 [LINEZOLID] | 1 µg/mL (≈ 2.96 µM) | – | – | – | 16 µg/mL (≈ 47.4 µM) | 8 µg/mL (≈ 23.7 µM) | – | – | – | Tmax [21]: 0.3 h; Cmax [22]: 15.8 µM; Vd [23]: 0.72 L/kg; CL/F [24]: 10.5 mL/min/kg
3 | CC(=O)NC[C@H]1CN(c2ccc(N3CCN(C(=O)CO)CC3)c(F)c2)C(=O)O1 [EPEREZOLID] | 0.5 µg/mL (≈ 1.27 µM) | 4 µg/mL (≈ 10.1 µM) | – | 1 µg/mL (≈ 2.54 µM) | 16 µg/mL (≈ 40.6 µM) | 8 µg/mL (≈ 20.3 µM) | – | 0.5 µg/mL (≈ 1.27 µM) | 2 µg/mL (≈ 5.07 µM) | –
4 | CC(=O)NC[C@H]1CN(c2ccc(-n3cc(C#N)cn3)c(F)c2)C(=O)O1 | < 0.125 µg/mL | 0.5 µg/mL (≈ 1.46 µM) | 1.2 mg/kg/day | 0.5 µg/mL (≈ 1.46 µM) | 4 µg/mL (≈ 11.7 µM) | 2 µg/mL (≈ 5.83 µM) | 3.3 mg/kg/day | < 0.125 µg/mL | 0.5 µg/mL (≈ 1.46 µM) | ED50 [1]: 0.35 mg/kg/day; bioavailability [25]: 80%; Vd [26]: 0.43 L/kg; half-life [27]: 5.35 h; CL/F [28]: 1.25 mL/min/kg; CL/F [29]: 1.04 mL/min/kg; Cmax [30]: 29.4 µM; Cmax [31]: 29.2 µM; half-life [32]: 5.35 h; Tmax [33]: 4 h; ED50 [16]: 3.2 mg/kg/day
5 | CC(=O)NC[C@H]1CN(c2ccc(-n3cc(C(N)=O)cn3)c(F)c2)C(=O)O1 | 4 µg/mL (≈ 11.1 µM) | > 16 µg/mL | – | – | > 16 µg/mL | > 16 µg/mL | – | 0.5 µg/mL (≈ 1.38 µM) | > 16 µg/mL | –
6 | CC(=O)NC[C@H]1CN(c2ccc(-n3ccc(C=O)c3)c(F)c2)C(=O)O1 | < 0.125 µg/mL | 0.25 µg/mL (≈ 0.724 µM) | >20 mg/kg/day | 0.25 µg/mL (≈ 0.724 µM) | 2 µg/mL (≈ 5.79 µM) | 1 µg/mL (≈ 2.9 µM) | 1.7 mg/kg/day | < 0.125 µg/mL | 0.25 µg/mL (≈ 0.724 µM) | –
7 | CCOC(=O)c1cnn(-c2ccc(N3C[C@H](CNC(C)=O)OC3=O)cc2F)c1 | 2 µg/mL (≈ 5.12 µM) | 4 µg/mL (≈ 10.2 µM) | – | 4 µg/mL (≈ 10.2 µM) | > 16 µg/mL | > 16 µg/mL | – | 1 µg/mL (≈ 2.56 µM) | 4 µg/mL (≈ 10.2 µM) | –
8 | CC(=O)NC[C@H]1CN(c2ccc(-n3ccc(/C=N\O)c3)c(F)c2)C(=O)O1 | 0.25 µg/mL (≈ 0.694 µM) | 1 µg/mL (≈ 2.78 µM) | 5.5 mg/kg/day | 0.5 µg/mL (≈ 1.39 µM) | 4 µg/mL (≈ 11.1 µM) | 1 µg/mL (≈ 2.78 µM) | 2.6 mg/kg/day | < 0.125 µg/mL | 0.5 µg/mL (≈ 1.39 µM) | –
9 | CN[C@H](CC(C)C)C(=O)N[C@H]1C(=O)N[C@@H](CC(N)=O)C(=O)N[C@H]2C(=O)N[C@H]3C(=O)N[C@H](C(=O)N[C@H](C(=O)O)c4cc(O)cc(O)c4-c4cc3ccc4O)[C@H](O)c3ccc(c(Cl)c3)Oc3cc2cc(c3O[C@@H]2O[C@H](CO)[C@@H](O)[C@H](O)[C@H]2O[C@H]2C[C@](C)(N)[C@H](O)[C@H](C)O2)Oc2ccc(cc2Cl)[C@H]1O [VANCOMYCIN] | – | – | – | – | > 32 µg/mL | > 32 µg/mL | – | 0.5 µg/mL (≈ 0.345 µM) | – | –
